Reference: ChEMBL document CHEMBL3352760, “Nanomolar-Potency Small Molecule Inhibitor of STAT5 Protein” (ACS Med Chem Lett, 2014)
Calls of active or inactive are those of the source. The rule behind the calls is not given here.

Key:
[1] = target: T1, Signal transducer and activator of transcription 5B (Homo sapiens, UniProt P51692); assay: Inhibition of STAT5B SH2 domain (unknown origin)-5-FAM-GpYLVLDKW interaction compound treated for 15 mins by fluorescent polarization assay
T1 sequence (P51692 whole entry): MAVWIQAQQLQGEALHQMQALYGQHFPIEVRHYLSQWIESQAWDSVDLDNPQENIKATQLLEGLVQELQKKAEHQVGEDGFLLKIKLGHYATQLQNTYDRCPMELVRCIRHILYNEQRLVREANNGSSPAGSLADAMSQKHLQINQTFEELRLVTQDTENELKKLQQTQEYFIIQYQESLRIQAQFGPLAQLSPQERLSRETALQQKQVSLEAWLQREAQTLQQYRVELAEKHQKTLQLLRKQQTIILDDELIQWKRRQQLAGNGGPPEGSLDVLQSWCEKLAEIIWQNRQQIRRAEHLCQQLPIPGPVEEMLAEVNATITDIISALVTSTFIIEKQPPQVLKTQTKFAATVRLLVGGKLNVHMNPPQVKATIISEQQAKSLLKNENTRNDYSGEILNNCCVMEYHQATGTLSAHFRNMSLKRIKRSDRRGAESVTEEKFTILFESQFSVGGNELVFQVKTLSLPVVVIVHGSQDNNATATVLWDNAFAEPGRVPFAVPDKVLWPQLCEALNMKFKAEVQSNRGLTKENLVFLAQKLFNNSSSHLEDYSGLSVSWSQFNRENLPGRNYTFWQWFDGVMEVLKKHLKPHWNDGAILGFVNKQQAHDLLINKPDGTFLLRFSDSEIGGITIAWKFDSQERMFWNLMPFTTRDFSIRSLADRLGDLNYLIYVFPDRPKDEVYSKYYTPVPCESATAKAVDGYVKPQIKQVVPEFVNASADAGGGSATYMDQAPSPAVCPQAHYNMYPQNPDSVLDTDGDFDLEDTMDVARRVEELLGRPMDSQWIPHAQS
In short: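 Fluorescence polarization used STAT5B SH2 domain bound to the fluorescein-labelled phosphopeptide 5-FAM-GpYLVDKW, with inhibitor tested up to 100 μM. Polarization was read every 15 min over 1 h to confirm the probe stayed bound and to pick the time of maximal change. Ki values were derived from the data.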

K562 [2] = assay: Cytotoxicity against human K562 cells assessed as reduction in cell viability after 72 hrs by CellTiter-Blue assay; format: functional, cell-based; conditions: K562, 72 h
In short: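 K562 (Bcr-Abl) and MV-4;11 (FLT3-ITD) leukemia cells were exposed to inhibitor over 0.78–50 μM for 72 h. Viability was read by CellTiter-Blue and IC50 taken from the dose series.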

MV4-11 = assay: Cytotoxicity against human MV4-11 cells assessed as reduction in cell viability after 72 hrs by CellTiter-Blue assay; conditions: MV4-11, 72 h
K562 [3] = assay: Inhibition of STAT5 phosphorylation at Y694 residue in human K562 cells after 5 hrs by Western blotting; format: cell-based
In short: (§1)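 K562 cells were treated for 5 h across a dose range, then harvested. Immunoblots probed phospho-STAT5 (Y694), total STAT5 and cleaved PARP-1.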

K562 [4] = assay: Inhibition of STAT5 phosphorylation at Y694 residue in human K562 cells at 10 uM after 5 hrs by Western blotting; format: cell-based; in short: as §1
K562 [5] = assay: Effect on total STAT5 level in human K562 cells at 15 uM after 5 hrs by Western blotting; format: functional, cell-based; in short: as §1
MDA-MB-231 [6] = assay: Effect on total STAT5 level in human MDA-MB-231 cells at 15 uM after 5 hrs by Western blotting; format: functional, cell-based
In short: (§2)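 MDA-MB-231 breast cancer cells carry high pSTAT3 and negligible pSTAT5. They were treated up to 20 μM and immunoblotted for pSTAT3, total STAT3 and total STAT5.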

MDA-MB-231 [7] = assay: Effect on total STAT3 level in human MDA-MB-231 cells at 15 uM after 5 hrs by Western blotting; format: functional, cell-based; in short: as §2
K562 [8] = assay: Inhibition of STAT5 phosphorylation at Y694 residue in human K562 cells assessed as decreases in MYC expression after 5 hrs by Western blotting; format: cell-based
In short: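 K562 cells were dosed for 5 h at the same concentrations used for pSTAT5 inhibition. MYC protein was followed by immunoblot.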

K562 [9] = assay: Inhibition of STAT5 phosphorylation at Y694 residue in human K562 cells assessed as decreases in MCL-1 expression at 15 uM after 24 hrs by Western blotting; format: cell-based
In short: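 K562 cells were exposed to 15 μM for 24 h. Lysates were immunoblotted for cleaved PARP-1, cleaved caspase-3 and MCL-1.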

[10] = Cytotoxicity against human CD34-positive umbilical cord cells assessed as reduction in cell viability at 10 uM after 72 hrs by CellTiter-Blue assay; format: cell-based
In short: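 Healthy human CD34+ umbilical cord cells received a single 10 μM dose, with MV4;11 cells run alongside. Cell viability was then measured.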

[11] = target: T1, Signal transducer and activator of transcription 5B; assay: Binding affinity to full-length His-tagged STAT5B (unknown origin) by surface plasmon resonance assay
JAK2/JAK1 (Homo sapiens) = JAK2/JAK1 (Homo sapiens) (UniProt P23458+O60674); assay: Inhibition of JAK1/2 (unknown origin); format: protein-complex assay
[12] = target: Tyrosine-protein kinase ABL1 (Homo sapiens) (UniProt P00519); assay: Inhibition of ABL (unknown origin)
[13] = target: Receptor-type tyrosine-protein kinase FLT3 (Homo sapiens) (UniProt P36888); assay: Inhibition of FLT3 (unknown origin)
[14] = target: Signal transducer and activator of transcription 3 (Homo sapiens) (UniProt P40763); conditions: MDA-MB-231, 15 uM
Chain of Signal transducer and activator of transcription 3 (Homo sapiens) (P40763 whole entry): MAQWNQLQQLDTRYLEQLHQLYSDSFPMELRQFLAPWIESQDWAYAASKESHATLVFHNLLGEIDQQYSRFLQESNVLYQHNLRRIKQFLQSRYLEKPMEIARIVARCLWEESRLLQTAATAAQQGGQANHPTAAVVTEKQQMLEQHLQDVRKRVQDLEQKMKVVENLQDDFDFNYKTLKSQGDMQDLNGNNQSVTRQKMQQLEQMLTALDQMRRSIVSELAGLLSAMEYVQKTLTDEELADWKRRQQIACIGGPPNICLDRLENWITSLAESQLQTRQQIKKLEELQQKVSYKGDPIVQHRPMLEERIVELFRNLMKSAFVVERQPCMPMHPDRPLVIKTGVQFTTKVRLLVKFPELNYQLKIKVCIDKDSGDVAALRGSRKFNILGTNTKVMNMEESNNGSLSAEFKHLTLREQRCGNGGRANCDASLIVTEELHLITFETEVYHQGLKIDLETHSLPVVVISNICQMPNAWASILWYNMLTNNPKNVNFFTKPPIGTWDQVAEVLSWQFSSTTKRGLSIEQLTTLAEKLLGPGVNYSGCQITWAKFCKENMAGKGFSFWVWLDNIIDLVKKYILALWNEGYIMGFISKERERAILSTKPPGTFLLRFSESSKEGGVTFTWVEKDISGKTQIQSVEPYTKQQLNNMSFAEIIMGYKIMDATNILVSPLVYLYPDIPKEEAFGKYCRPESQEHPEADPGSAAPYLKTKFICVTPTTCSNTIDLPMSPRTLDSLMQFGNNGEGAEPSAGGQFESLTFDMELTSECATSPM

Chain of Receptor-type tyrosine-protein kinase FLT3 (Homo sapiens) (P36888 whole entry): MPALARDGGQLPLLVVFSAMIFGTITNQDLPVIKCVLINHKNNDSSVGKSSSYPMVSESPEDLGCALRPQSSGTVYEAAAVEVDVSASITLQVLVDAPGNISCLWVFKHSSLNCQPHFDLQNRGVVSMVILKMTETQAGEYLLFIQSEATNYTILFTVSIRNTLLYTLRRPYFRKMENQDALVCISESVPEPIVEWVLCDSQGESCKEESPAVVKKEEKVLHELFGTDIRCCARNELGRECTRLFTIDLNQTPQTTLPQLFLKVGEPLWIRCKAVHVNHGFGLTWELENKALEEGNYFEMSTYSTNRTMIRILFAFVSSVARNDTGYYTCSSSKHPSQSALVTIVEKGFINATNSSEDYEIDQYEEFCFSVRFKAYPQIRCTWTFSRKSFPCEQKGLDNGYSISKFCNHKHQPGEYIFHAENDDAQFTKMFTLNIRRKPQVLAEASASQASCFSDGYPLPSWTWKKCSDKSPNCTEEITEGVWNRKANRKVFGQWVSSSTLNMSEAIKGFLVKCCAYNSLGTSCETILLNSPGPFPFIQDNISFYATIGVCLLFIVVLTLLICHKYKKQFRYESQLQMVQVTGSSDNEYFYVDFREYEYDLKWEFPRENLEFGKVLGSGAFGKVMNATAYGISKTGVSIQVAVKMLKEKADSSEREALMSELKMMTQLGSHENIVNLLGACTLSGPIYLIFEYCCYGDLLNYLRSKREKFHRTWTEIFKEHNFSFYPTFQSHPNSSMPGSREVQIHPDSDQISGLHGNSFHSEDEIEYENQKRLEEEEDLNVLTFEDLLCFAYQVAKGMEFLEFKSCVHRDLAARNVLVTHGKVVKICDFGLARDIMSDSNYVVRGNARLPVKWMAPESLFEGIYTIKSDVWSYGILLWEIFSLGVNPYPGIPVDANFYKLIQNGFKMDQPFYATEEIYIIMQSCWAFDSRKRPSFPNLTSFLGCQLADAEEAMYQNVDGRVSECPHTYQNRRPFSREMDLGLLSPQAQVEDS
Chain of Tyrosine-protein kinase ABL1 (Homo sapiens) (P00519 whole entry): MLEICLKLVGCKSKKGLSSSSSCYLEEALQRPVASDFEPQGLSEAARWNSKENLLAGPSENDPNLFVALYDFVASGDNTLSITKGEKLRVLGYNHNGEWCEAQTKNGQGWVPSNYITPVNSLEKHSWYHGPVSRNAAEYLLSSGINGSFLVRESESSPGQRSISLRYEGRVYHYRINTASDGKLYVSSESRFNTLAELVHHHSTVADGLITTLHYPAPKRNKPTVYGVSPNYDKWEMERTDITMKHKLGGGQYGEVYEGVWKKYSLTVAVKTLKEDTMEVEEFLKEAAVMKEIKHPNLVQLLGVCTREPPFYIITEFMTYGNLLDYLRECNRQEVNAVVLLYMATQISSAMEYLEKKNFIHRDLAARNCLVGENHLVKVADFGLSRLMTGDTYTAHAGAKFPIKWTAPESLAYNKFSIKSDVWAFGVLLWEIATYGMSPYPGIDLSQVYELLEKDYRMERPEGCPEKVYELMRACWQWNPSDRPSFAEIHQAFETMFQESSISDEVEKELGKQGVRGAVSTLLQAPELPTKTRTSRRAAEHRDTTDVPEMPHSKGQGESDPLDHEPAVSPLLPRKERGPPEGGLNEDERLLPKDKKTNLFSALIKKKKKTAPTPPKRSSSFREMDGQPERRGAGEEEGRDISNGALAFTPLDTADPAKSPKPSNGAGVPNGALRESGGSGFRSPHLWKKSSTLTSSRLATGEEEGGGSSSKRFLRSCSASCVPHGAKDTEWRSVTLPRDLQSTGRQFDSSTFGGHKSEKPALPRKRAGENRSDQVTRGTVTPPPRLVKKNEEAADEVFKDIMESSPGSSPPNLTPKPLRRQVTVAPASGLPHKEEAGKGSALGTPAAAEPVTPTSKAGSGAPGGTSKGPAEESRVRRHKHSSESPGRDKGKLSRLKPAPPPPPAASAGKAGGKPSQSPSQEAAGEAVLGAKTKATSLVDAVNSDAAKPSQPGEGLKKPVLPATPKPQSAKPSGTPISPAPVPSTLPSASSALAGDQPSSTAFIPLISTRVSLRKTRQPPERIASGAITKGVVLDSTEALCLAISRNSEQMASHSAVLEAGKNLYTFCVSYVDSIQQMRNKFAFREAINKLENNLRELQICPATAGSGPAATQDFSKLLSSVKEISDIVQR

Ki [1] [µM] | Compound | further results
> 60 | CN(CC(=O)N(Cc1nccn1C)c1ccc(C(=O)O)c(O)c1)S(=O)(=O)c1c(F)c(F)c(F)c(F)c1F | 
> 60 | Cc1ccc(CN(C(=O)CN(C)S(=O)(=O)c2c(F)c(F)c(F)c(F)c2F)c2ccc(C(=O)O)c(O)c2)cc1 | 
> 60 | Cc1cc(C)c(S(=O)(=O)N(C)CC(=O)N(CC23CCC(CC2)C3)c2ccc(C(=O)O)c(O)c2)c(C)c1 | 
> 60 | Cc1cc(C)c(S(=O)(=O)N(C)CC(=O)N(CC2CC2)c2ccc(C(=O)O)c(O)c2)c(C)c1 | 
 | O=C(O)c1ccc(N(Cc2ccc3ccccc3c2)C(=O)CN(Cc2ccc(Cl)cc2)S(=O)(=O)c2c(F)c(F)c(F)c(F)c2F)cc1O | IC50 (K562 [2]): 3 µM
> 60 | CN(CC(=O)N(Cc1cccs1)c1ccc(C(=O)O)c(O)c1)S(=O)(=O)c1c(F)c(F)c(F)c(F)c1F | 
> 60 | Cc1ccc(CN(C(=O)CN(C)S(=O)(=O)c2c(C)cc(C)cc2C)c2ccc(C(=O)O)c(O)c2)cc1 | 
> 60 | Cc1cc(C)c(S(=O)(=O)N(C)CC(=O)N(CC2CCCO2)c2ccc(C(=O)O)c(O)c2)c(C)c1 (stereo unspecified) | 
> 60 | CN(CC(=O)N(Cc1ccc(F)cc1)c1ccc(C(=O)O)c(O)c1)S(=O)(=O)c1c(F)c(F)c(F)c(F)c1F | 
> 60 | Cc1cc(C)c(S(=O)(=O)N(C)CC(=O)N(Cc2c(F)c(F)c(F)c(F)c2F)c2ccc(C(=O)O)c(O)c2)c(C)c1 | 
> 60 | CN(CC(=O)N(Cc1ccccc1)c1ccc(C(=O)O)c(O)c1)S(=O)(=O)c1c(F)c(F)c(F)c(F)c1F | 
> 60 | Cc1cc(C)c(S(=O)(=O)N(C)CC(=O)N(Cc2ccccc2)c2ccc(C(=O)O)c(O)c2)c(C)c1 | 
> 60 | Cc1cc(C)c(S(=O)(=O)N(C)CC(=O)N(Cc2nccn2C)c2ccc(C(=O)O)c(O)c2)c(C)c1 | 
> 60 | Cc1cc(C)c(S(=O)(=O)N(C)CC(=O)N(Cc2cccs2)c2ccc(C(=O)O)c(O)c2)c(C)c1 | 
> 60 | Cc1cc(C)c(S(=O)(=O)N(C)CC(=O)N(Cc2ccc(C(C)(C)C)cc2)c2ccc(C(=O)O)c(O)c2)c(C)c1 | 
 | Cc1cc(C)c(S(=O)(=O)N(CC(=O)N(Cc2ccc3ccccc3c2)c2ccc(C(=O)O)c(O)c2)Cc2ccc(Cl)cc2)c(C)c1 | IC50 (K562 [2]): 3 µM
> 60 | CN(CC(=O)N(Cc1ccc(C(C)(C)C)cc1)c1ccc(C(=O)O)c(O)c1)S(=O)(=O)c1c(F)c(F)c(F)c(F)c1F | 
> 60 | CN(CC(=O)N(Cc1c(F)c(F)c(F)c(F)c1F)c1ccc(C(=O)O)c(O)c1)S(=O)(=O)c1c(F)c(F)c(F)c(F)c1F | 
 | CC(C)(C)c1cc(CN(C(=O)CN(Cc2ccc(Cl)cc2)S(=O)(=O)c2c(F)c(F)c(F)c(F)c2F)c2ccc(C(=O)O)c(O)c2)cc(C(C)(C)C)c1 | IC50 (K562 [2]): 3 µM; IC50 (MV4-11): 3.5 µM; inhibition (K562 [3]): Dose-dependent effect; inhibition (K562 [4]): Active; Activity (K562 [5]): inactive; Activity (MDA-MB-231 [6]): inactive; Activity (MDA-MB-231 [7]): inactive; inhibition (K562 [8]): Dose-dependent effect; inhibition (K562 [9]): Active; Activity [10]: Non-toxic; Kd [11]: 0.042 µM; inhibition (JAK2/JAK1 (Homo sapiens)): inactive; inhibition [12]: inactive; inhibition [13]: inactive; inhibition [14]: inactive
 | Cc1cc(C)c(S(=O)(=O)N(CC(=O)N(Cc2cc(C(C)(C)C)cc(C(C)(C)C)c2)c2ccc(C(=O)O)c(O)c2)Cc2ccc(Cl)cc2)c(C)c1 | IC50 (K562 [2]): 3 µM
> 60 | Cc1cc(C)c(S(=O)(=O)N(C)CC(=O)N(Cc2ccc(F)cc2)c2ccc(C(=O)O)c(O)c2)c(C)c1 | 
> 60 | CN(CC(=O)N(CC12CCC(CC1)C2)c1ccc(C(=O)O)c(O)c1)S(=O)(=O)c1c(F)c(F)c(F)c(F)c1F | 
> 60 | CN(CC(=O)N(CC1CC1)c1ccc(C(=O)O)c(O)c1)S(=O)(=O)c1c(F)c(F)c(F)c(F)c1F | 
> 60 | CN(CC(=O)N(CC1CCCO1)c1ccc(C(=O)O)c(O)c1)S(=O)(=O)c1c(F)c(F)c(F)c(F)c1F (stereo unspecified) | 

Compound | Ki [1] [µM] | further results
CN(CC(=O)N(Cc1ccc2ccccc2c1)c1ccc(C(=O)O)c(O)c1)S(=O)(=O)c1c(F)c(F)c(F)c(F)c1F | 12.4 | IC50 (K562 [2]): 3 µM
CN(CC(=O)N(Cc1cc(C(C)(C)C)cc(C(C)(C)C)c1)c1ccc(C(=O)O)c(O)c1)S(=O)(=O)c1c(F)c(F)c(F)c(F)c1F | 11.5 | IC50 (K562 [2]): 3 µM
Cc1cc(C)c(S(=O)(=O)N(C)CC(=O)N(Cc2ccc3ccccc3c2)c2ccc(C(=O)O)c(O)c2)c(C)c1 | 6.62 | IC50 (K562 [2]): 3 µM
Cc1cc(C)c(S(=O)(=O)N(C)CC(=O)N(Cc2cc(C(C)(C)C)cc(C(C)(C)C)c2)c2ccc(C(=O)O)c(O)c2)c(C)c1 | 4.77 | IC50 (K562 [2]): 3 µM
